{"data": "Measured values from different studies", "CDK18": "Cyclin-dependent kinase 18 (CDK18, Homo sapiens, UniProt Q07002)", "CDK18 with cyclin Y": "Cyclin-dependent kinase 18, with cyclin Y (CDK18, Homo sapiens, UniProt Q07002)", "note": "Lines come from different studies, so protocols differ."}
{"Structure (SMILES)": "C1=C/COCc2cc(ccc2OCCN2CCCC2)Nc2nccc(n2)-c2cccc(c2)COC/1", "target": "CDK18", "assay": "binding", "conditions": "0.1 µM", "measurement": "remaining binding", "value": "92%"}
{"Structure (SMILES)": "CC(C)S(=O)(=O)c1ccc2nccc(Nc3ccc4sc(C5CCCC5)nc4c3)c2c1", "target": "CDK18 with cyclin Y", "assay": "enzyme activity, inhibitor", "conditions": "1 µM", "measurement": "activity vs control", "value": "104%"}
{"Structure (SMILES)": "CCCCC(=O)Nc1ccc(-c2ccc3ncn(CCC)c(=O)c3c2)cn1", "target": "CDK18", "assay": "binding, competition with immobilised ligand", "conditions": "0.5 µM", "measurement": "remaining binding", "value": "100%"}
{"Structure (SMILES)": "COc1ccc2[nH]c3c4[nH]c5ccc(OC)cc5c4c4c(c3c2c1)C(=O)NC4=O", "target": "CDK18", "assay": "binding", "conditions": "1 µM", "measurement": "remaining binding", "value": "80%"}
{"Structure (SMILES)": "C=CC(=O)N1CCC[C@@H](n2nc(-c3ccc(Oc4ccccc4)cc3)c3c(N)ncnc32)C1", "target": "CDK18", "assay": "enzyme activity, inhibitor", "conditions": "1 µM", "measurement": "inhibition", "value": "3%"}
{"Structure (SMILES)": "Cc1ccc(NC(=O)c2ccnc(C(F)(F)F)c2)cc1-c1cc(OCCO)nc(N2CCOCC2)c1", "target": "CDK18", "assay": "binding", "conditions": "1 µM", "measurement": "remaining binding", "value": "100%"}
{"Structure (SMILES)": "C=CC(=O)N1CCC([C@@H]2CCNc3c(C(N)=O)c(-c4ccc(Oc5ccccc5)cc4)nn32)CC1", "target": "CDK18", "assay": "enzyme activity, inhibitor", "conditions": "1 µM", "measurement": "inhibition", "value": "9%"}
{"Structure (SMILES)": "COc1ccc2oc(-c3ccc4nc(N)oc4c3)c/c(=N\\c3ccccc3NC(=O)CCN)c2c1", "target": "CDK18 with cyclin Y", "assay": "binding", "conditions": "1 µM", "measurement": "remaining binding", "value": "108%"}
